SIAE primary – human SIAE inhibitors, primary screen, biochemical, fluorescence polarization, FP-Rh probe, 1536-well HTS. SIAE FP-Rh probe binding. inhibition, % at 9.66 µM. 370,000 tested, 0.69% active. AID 1053197, 2014;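 active = inhibition above a cutoff: mean of compounds within the control limits plus 3 SD of those, cut at about 17% in these data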;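 also: 0% = plate median of compound wells and 100% = probe without SIAE protein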
TCR-CD3 inh – inhibitors of human TCR-CD3 interaction, primary screen, biochemical, fluorescence, TAMRA-labeled TCR probe; T-cell receptor (TCR); 360,000 tested, 0.37% active; inhibition, % at 9.4 µM;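 also: recombinant mutant TCR 2C K166C tagged with TAMRA read by polarization; 0% = receptor in buffer alone and 100% = receptor with positive control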
mABHD4 FP – ABHD4 inhibitors, primary screen, biochemical, fluorescence polarization, mouse | purified mABHD4, FP-Rh probe fluorescence polarization | inhibition, % at 8.92 µM | (Lyso)-N-acylphosphatidylethanolamine lipase (Mus musculus), Q8VD66 | AID 720543, 2013 | 370,000 tested, 0.54% active;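 active = inhibition exceeding the mean over every tested compound plus 3 SD, cut at about 30% in these data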;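 also: 0% = plate median of compound wells and 100% = S159A mutant with DMSO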
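Test system: mABHD4 protein; Read-out basis: % inhibition; Incubation: 45 min + 60 min at 25 °C; Repeats: single replicate; Technique: fluorescence polarization with parallel and perpendicular emission, 525/598 nm; Compound: 8.92 µM, single dose; Benchmarks: full inhibition S159A mutant plus DMSO, zero as sample-well median.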
DAGLB inhibitor – DAGLB lipase inhibitors, primary screen, biochemical, fluorescence, HTS; inhibition, % at 5.17 µM; 340,000 tested, 0.059% active; HEK293T DAGLB membrane lysate, EnzChek fluorogenic substrate; in the data active = inhibition above about 34%;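 also: 0% = enzyme with vehicle and 100% = wells lacking enzyme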
Target sequence (Q8NCG7 whole entry, looked up): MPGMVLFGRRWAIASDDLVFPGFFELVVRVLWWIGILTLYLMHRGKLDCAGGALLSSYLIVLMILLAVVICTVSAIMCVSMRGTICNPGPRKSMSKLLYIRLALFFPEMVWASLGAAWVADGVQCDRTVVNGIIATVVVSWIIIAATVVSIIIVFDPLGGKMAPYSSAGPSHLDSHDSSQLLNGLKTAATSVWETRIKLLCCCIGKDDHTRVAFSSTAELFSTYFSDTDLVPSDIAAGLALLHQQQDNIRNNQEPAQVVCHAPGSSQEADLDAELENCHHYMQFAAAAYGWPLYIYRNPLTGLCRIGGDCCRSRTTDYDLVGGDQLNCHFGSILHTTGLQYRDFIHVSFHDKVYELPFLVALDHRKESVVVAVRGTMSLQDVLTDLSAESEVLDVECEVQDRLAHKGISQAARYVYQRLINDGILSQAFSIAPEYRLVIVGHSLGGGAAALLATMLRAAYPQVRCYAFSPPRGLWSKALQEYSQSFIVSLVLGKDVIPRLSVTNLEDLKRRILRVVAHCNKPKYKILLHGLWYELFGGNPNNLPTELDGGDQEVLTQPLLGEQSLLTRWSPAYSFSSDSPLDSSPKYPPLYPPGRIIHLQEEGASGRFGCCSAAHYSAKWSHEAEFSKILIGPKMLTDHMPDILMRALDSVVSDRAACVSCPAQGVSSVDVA
HTRA1 inhibitor – HTRA1 serine protease inhibitors, primary screen, biochemical, fluorescence polarization, HTS; Q92743; inhibition, % at 5.96 µM; recombinant HTRA1, FP-rhodamine activity-based probe; 340,000 tested, 0.5% active; AID 504803, 2011; in the data active = inhibition above about 36%;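 also: 0% = enzyme with DMSO and 100% = wells lacking enzyme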
BSA probe FL – compounds interfering with TAMRA-BSA probe, counter-screen for TCR-CD3 interaction inhibitor project, biochemical, fluorescence, TAMRA-labeled BSA; shares compounds with TCR-CD3 inh; inhibition, % at 9.4 µM; 1,200 tested, 10% active; TAMRA-labeled BSA probe fluorescence counterscreen; AID 652035, 2013; in the data active = inhibition above about 23%;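 also: 0% = buffer low control and 100% = reference high control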
TCR-CD3 inh conf – TCR-CD3 interaction inhibitors, retest, confirmation, biochemical, fluorescence, TAMRA-labeled TCR probe. AID 652036, 2013. shares compounds with TCR-CD3 inh. TAMRA-labeled TCR probe fluorescence binding assay. inhibition, % at 9.4 µM. 1,200 tested, 48% active
Numbers without * were called inactive; x = no result given. Sampled rows, rich in hits. Any-hit rate of the full collection: about 1.5%. Rule as the data show it, unless noted: active = inhibition above about 19%; inactive = the rest.

SMILES | SIAE primary | TCR-CD3 inh | mABHD4 FP | DAGLB inhibitor | HTRA1 inhibitor | BSA probe FL | TCR-CD3 inh conf
COC(=O)[C@]12C[C@H](CC(=O)N3CCCCC3)C(=O)N(Cc3ccccc3)C1=C[C@H](C(C)C)O[C@@H]2C1CC1 | -9 | 1 | -1 | x | x | x | x
Cc1cc(N2CCNC[C@@H]2C)ccc1N1C[C@@H](C)O[C@@H](C)C1 | 7 | 4 | 7 | x | x | x | x
O=S1(=O)CC2c3ccccc3CCN2CN1Cc1ccccc1 (configuration not stated) | 0 | x | -5 | x | x | x | x
COC(=O)C1=C(C)N(CC(C)C)C(=S)NC1c1cccc(Br)c1 (configuration not stated) | 4 | 4 | 6 | x | x | x | x
COCCCn1cnn2c(=O)c3ccccc3nc2c1=O | -4 | -1 | 4 | x | x | x | x
C[C@@H]1CN([C@@H](C)CO)C(=O)CCCn2cc(nn2)CO[C@H]1CN(C)C(=O)Nc1ccccc1F | 4 | -6 | 4 | x | x | x | x
Cc1ccc(Cn2cc(CN(C(C)(C)C)S(=O)(=O)c3ccccc3Br)nn2)cc1 | 1 | x | 0 | x | x | x | x
Cc1cccc(NC(=O)NNC(=O)c2ccc3ccccc3c2O)c1 | 17 | 33* | 13 | 4 | 15 | -8 | 29*
Nc1[nH]c(C(=O)c2ccc(Br)cc2)c(-c2ccncc2)c1C(=O)c1ccccc1 | 4 | 3 | 21 | x | x | x | x
O=C(NNC(=O)c1ccc(O)cc1O)c1ccc(-c2ccccc2)cc1 | 2 | 28* | 4 | 3 | 24 | -9 | 22*
O=C(O)c1ccccc1NS(=O)(=O)c1ccc(NN=Cc2cccc(Cl)c2)c([N+](=O)[O-])c1 | -2 | 4 | 19 | 17 | -14 | x | x
C=CCN1C(=O)c2n[nH]c(COC)c2C1c1ccc(C)cc1 (configuration not stated) | -2 | 3 | -3 | x | x | x | x
Cc1ccc(-c2ccc(/C=N/N3C(=O)C4C5C=CC(CC5)C4C3=O)o2)c([N+](=O)[O-])c1 (configuration not stated) | 9 | 22* | 15 | -2 | -10 | 3 | 1
COc1ccc([C@H]2CC(=O)C[C@@H](CCn3cc(Cc4ccccc4)nn3)O2)cc1 | -2 | 24* | -3 | x | x | 8 | 6
C=CCN(c1ccccc1)S(=O)(=O)c1ccc2c(c1)oc(=O)n2C | -4 | 64* | 4 | -2 | -7 | 3 | 6
O=C(NNC(=O)c1ccc2ccccc2c1O)NC1CCCCC1 | 17 | 20* | 6 | 5 | 20 | -7 | 21*
COc1ccccc1N(C)S(=O)(=O)c1ccc(C(=O)NNC(=O)c2ccccc2O)cc1 | 5 | 23* | 3 | 7 | 14 | -1 | 24*
CC(OC(=O)c1cccs1)C(=O)Nc1nc(-c2ccccc2)cs1 (configuration not stated) | -6 | 1 | -14 | -3 | -21 | x | x
CCOC(=O)Cn1c(=NC(=O)c2cc(-c3cccs3)nc3ccccc23)sc2cc(S(N)(=O)=O)ccc21 | -18 | 38* | -27 | -1 | -53 | 4 | 21*
COCCNC(=S)N/N=C(\C)c1cccc(C(F)(F)F)c1 | 3 | -3 | 2 | -4 | -1 | x | x
COc1ccc(NC(=O)Nc2ccccc2OC)cc1 | 1 | 2 | -3 | 1 | -1 | x | x
C[C@H]1CN(C(=O)OC(C)(C)C)CCN1c1ccc(N2CC[C@H](O)C2)c(C#N)c1 | 5 | 1 | 1 | x | x | x | x
C#CCNC(=O)C[C@H]1C[C@@]2(C(=O)OC)C(=C[C@H](C(C)(C)C)O[C@@H]2C)N(Cc2ccc(Cl)cc2Cl)C1=O | -1 | x | -15 | x | x | x | x
Cc1c(C#N)c(N)nc2c3c(sc12)NC(=O)CC3c1ccc(Cl)cc1 (configuration not stated) | 13 | 2 | 8 | 4 | -16 | x | x
C/C(Cn1cnc([N+](=O)[O-])n1)=N\NC(=O)c1ccc(O)cc1O | 3 | 19* | 1 | 1 | 4 | -3 | 3
SMILES | SIAE primary | TCR-CD3 inh | mABHD4 FP | DAGLB inhibitor | HTRA1 inhibitor | BSA probe FL | TCR-CD3 inh conf
CC(OC(=O)c1ccc(NC(=O)CC#N)cc1)C(=O)Nc1nc(-c2ccccc2)cs1 (configuration not stated) | -39 | 35* | -12 | 1 | -40 | 0 | 12
O=C(Nc1cccc([N+](=O)[O-])c1)NC1CCCCN(Cc2cccc(Cl)c2)C1=O (configuration not stated) | -3 | x | 3 | x | x | x | x
COc1ccccc1CCn1cnc(-c2cccc(Br)c2)c1C(C)C | -3 | -1 | -13 | x | x | x | x
Cc1ccc(Cn2cc(CN(C)S(=O)(=O)c3ccccc3Br)nn2)cc1 | -2 | x | 5 | x | x | x | x
CN(c1ccccc1)S(=O)(=O)c1ccc(Cl)c(C(=O)Nc2ccc(-c3nc4ccccc4[nH]3)cc2)c1 | -139 | 60* | -106 | 2 | -79 | 27* | 54*
O=C(NCCc1c[nH]c2ccccc12)OCc1cn(-c2cccc(Cl)c2)nn1 | 2 | x | -4 | x | x | x | x
CCCNC(=O)C(Cc1ccccc1)NC(=O)c1ccc(C(F)(F)F)cc1 (configuration not stated) | -2 | 22* | 5 | -1 | -3 | -2 | 4
COc1ccccc1N(C)S(=O)(=O)c1ccc(Cl)c(C(=O)NNC(=O)c2ccccc2O)c1 | -4 | 32* | 2 | 8 | 34 | -10 | 25*
COc1ccccc1NS(=O)(=O)c1cccc(C(=O)N/N=C/c2cn(-c3ccccc3)nc2-c2ccccc2)c1 | -97 | 45* | -91 | -10 | -27 | 22 | 44*
Cc1n[nH]c(=S)n1/N=C/c1c(O)ccc2ccccc12 | 5 | 30* | 5 | 1 | 6 | -4 | 18
CC(CCc1ccccc1)NC(=O)COC(=O)c1ccc(NC(=O)CC#N)cc1 (configuration not stated) | -35 | 30* | -6 | -1 | -21 | 2 | 3
C[C@H](CO)N1C[C@H](C)[C@@H](CN(C)S(=O)(=O)c2ccccc2)Oc2ccc(NC(=O)Nc3ccc(C(F)(F)F)cc3)cc2C1=O | -177 | 28* | -87 | 3 | -118 | 6 | 9
CN(C)c1ccccc1-c1cc(NC=O)c2ncc(-c3cccc(C(F)(F)F)c3)n2c1 | 31* | 37* | 73* | x | x | 9 | 12
O=C(NNC(=O)c1ccccc1O)c1cc2ccccc2o1 | 0 | 33* | 16 | 6 | 6 | -9 | 22*
C/C(=N\NC(=O)c1cc(C2CC2)nc2ccccc12)c1ccc(O)cc1O | 8 | 22* | 8 | 3 | 15 | -12 | 24*
CCCCNc1cccc2c1S(=O)(=O)N[C@H](Cc1ccccc1)CO2 | -3 | -1 | -30 | x | x | x | x
Nc1nc(N)c(N=Nc2ccc(C(=O)O)cc2)c(N)n1 | -1 | -6 | 3 | 5 | 11 | x | x

Compound activity deposited in PubChem by The Scripps Research Institute Molecular Screening Center.
